Assay results as given in paper PMC8426090 (ACS chemical neuroscience, 2021).
“Also recorded” adds a separate entry of the source. Counter-ions that a name gives are not always drawn.

Tests used:
D2^high = conditions: cited from earlier work
dopamine D2 receptor [1] = target: dopamine D2 receptor (Rattus norvegicus, UniProt P61169); assay: in vitro autoradiography on rat brain sections; format: binding; conditions: transaxial and coronal/transversal sections; excess competitor
dopamine D2 receptor [2] = conditions: co-incubation with guanylylimidodiphosphate; cited from earlier work
[3] = system: other receptors of the D2 receptor family; other receptors found in the brain; conditions: cited from earlier work
[4] = human liver microsome stability assay; format: in vitro ADME; conditions: 1 h (60 min), 37 °C, NADPH 1 mM, pooled human liver microsomes
Summary of the method: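 Test compound (from a 100× stock) preincubated 5 min at 37 °C with pooled human liver microsomes in 100 mM phosphate buffer pH 7.4. NADPH (1 mM final) started the reaction, run 30 or 60 min at 37 °C and quenched with cold acetonitrile. Supernatant analysed by C18 HPLC (UV 265 nm), with remaining parent expressed relative to the 0 min sample. Dextromethorphan was the positive control; negative controls were heat-inactivated microsomes and no NADPH. Triplicate.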

[5] = biodistribution of [3H]MCL-536 in peripheral organs; format: in vivo, Sprague–Dawley rats
[6] = biodistribution of [3H]MCL-536 in the rat brain; format: in vivo, Sprague–Dawley rats; conditions: for uptake in striatum, % injected dose per gram wet tissue: 15 min after tail vein injection

dopamine D2 receptor (Rattus norvegicus, UniProt P61169), sequence (P61169 whole entry): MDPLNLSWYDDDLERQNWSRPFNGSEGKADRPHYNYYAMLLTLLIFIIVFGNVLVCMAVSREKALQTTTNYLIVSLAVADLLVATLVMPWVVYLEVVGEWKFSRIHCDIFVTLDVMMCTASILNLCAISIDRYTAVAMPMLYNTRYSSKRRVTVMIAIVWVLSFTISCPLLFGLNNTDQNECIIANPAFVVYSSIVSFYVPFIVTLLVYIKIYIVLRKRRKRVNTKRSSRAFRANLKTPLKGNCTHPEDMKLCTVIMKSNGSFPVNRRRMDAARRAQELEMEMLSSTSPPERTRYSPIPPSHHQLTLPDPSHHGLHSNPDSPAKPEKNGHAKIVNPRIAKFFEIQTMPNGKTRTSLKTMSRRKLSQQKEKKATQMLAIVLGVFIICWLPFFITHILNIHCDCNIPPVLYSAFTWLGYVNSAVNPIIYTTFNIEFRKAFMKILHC

C[C@H](N)Cc1ccccc1 [Amphetamine, d-amphetamine sulfate]
increase in D2high, measured in the striatum in vivo (D2^high; in vivo): ~2.36 fold | elevation of D2high in vitro in the same tissue (D2^high; striatum, in vitro): 2.44 fold

Nc1nc2c(ncn2[C@@H]2O[C@H](COP(=O)(O)OP(=O)(O)NP(=O)(O)O)[C@@H](O)[C@H]2O)c(=O)[nH]1 [Gpp(NH)p, guanylylimidodiphosphate]
effect on binding of [3H]MCL-536 on brain sections (summary statements) (dopamine D2 receptor [1]): abolished binding | binding of [3H]MCL-536 to D2high on co-incubation (dopamine D2 receptor [2]): abolished binding to D2^high

[3H]C(C)C([3H])N1CCc2cc(OCCCF)cc3c2[C@H]1Cc1cccc(O)c1-3 (stereo partly shown) [MCL-536]
affinity for other receptors found in the brain / other receptors tested [3]: little to no affinity | affinity for other receptors of the D2 receptor family [3]: but not for the other receptors of the D2 subfamily; also recorded: but not to other receptors of the D2 receptor family | compound remaining intact after incubation with human liver microsomes [4]: about 75%

CCCN1CCc2cccc3c2[C@H]1Cc1ccc(O)c(O)c1-3 [NPA, (R)-(−)-N-n-propylnorapomorphine]
effect on binding of [3H]MCL-536 on brain sections (summary statements) (dopamine D2 receptor [1]): abolished

[3H]C(C)C([3H])N1CCc2cc(OCCCF)cc3c2[C@H]1Cc1cccc(O)c1-3 (stereo partly shown) [[^3H]MCL-536]
time of maximum %ID/g in peripheral tissues ([5]; all peripheral tissues): 15 min | reduction of levels in fatty tissue ([5]; at 60 min): about 2/3 | decline of %ID/g in the kidneys ([5]; by 60 min, both sexes): about 60% | brain uptake values 4 h after injection ([6]; 4 h after injection): almost baseline | uptake in striatum, % injected dose per gram wet tissue ([6]; female rats): 0.42 %ID/g | course of %ID/g in the striatum ([6]; females, 60 min postinjection): stable | baseline binding in cerebellum ([6]; male and female rats): ≤ 0.1 %ID/g | uptake in striatum, % injected dose per gram wet tissue ([6]; male rats): 0.28 %ID/g | decline of %ID/g in the striatum ([6]; males, 60 min postinjection): about 25%

CCN1CCC[C@H]1CNC(=O)c1c(O)c(Cl)cc(Cl)c1OC [raclopride]
effect on binding of [3H]MCL-536 on brain sections (summary statements) (dopamine D2 receptor [1]): completely abolished

CCN1CCCC1CNC(=O)c1cc(S(N)(=O)=O)ccc1OC (stereo not shown) [sulpiride]
effect on binding of [3H]MCL-536 on brain sections (summary statements) (dopamine D2 receptor [1]): completely abolished
